Source: PubChem
UCH37 DUB inh: inhibitors of human UCH37 deubiquitinase, primary screen, biochemical, Ub-AMC cleavage, fluorescence; Ubiquitin carboxyl-terminal hydrolase isozyme L5 (Homo sapiens), Q9Y5K5; purified proteasome/UCH37; inhibition, % (concentration not given with the values); 0.33% of 330,000 active;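 active = mean inhibition over replicate wells above about 20%, limit read from the data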;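 also: 0% = compound-free wells with enzyme and 100% = wells lacking proteasome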
Target sequence (Q9Y5K5 whole entry, looked up): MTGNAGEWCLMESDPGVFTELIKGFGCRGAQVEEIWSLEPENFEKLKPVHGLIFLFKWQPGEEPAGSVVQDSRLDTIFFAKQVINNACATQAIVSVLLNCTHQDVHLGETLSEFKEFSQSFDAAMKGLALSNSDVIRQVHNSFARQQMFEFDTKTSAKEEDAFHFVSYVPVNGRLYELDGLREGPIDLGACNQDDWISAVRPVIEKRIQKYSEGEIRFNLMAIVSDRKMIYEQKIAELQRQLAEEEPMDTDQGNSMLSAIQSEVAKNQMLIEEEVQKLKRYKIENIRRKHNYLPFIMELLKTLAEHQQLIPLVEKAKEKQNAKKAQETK
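system = Proteasome-associated human UCH37 deubiquitinase | amount = 0.15 nM proteasome as dispensed | medium = pH 7.4 Tris-HCl (50 mM) with ovalbumin, ATP-MgCl2, DTT | incubation = 30 min preincubation with enzyme, 25 min cleavage at room temperature | detection = AMC fluorescence 355/460 nm | read-out basis = percent inhibition | controls = no-proteasome and no-compound wells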
Calb FLC: C. albicans growth inhibition with fluconazole, primary screen, CaCi-2 strain, Alamar Blue fluorescence; growth inhibition, % (test concentration not listed); AID 1979, 2009; C. albicans CaCi-2 + fluconazole, 48 h; 0.57% of 300,000 active;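 active = growth inhibition above about 58% in most replicates, limit read from the data, passing the limit was not always enough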;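 also: all wells also contain fluconazole at 8 µg/ml as a sub-toxic cotreatment; 0% = median of DMSO wells and 100% = median of geldanamycin control wells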
NALP1 inh: NALP1 inflammasome inhibitors in reconstituted yeast, colorimetric, S. cerevisiae, triplicate retest. S. cerevisiae NALP1/ASC/caspase-1 growth, X-gal OD620, 72 h. inhibition, % at 10 µM. 0.61% of 280,000 active. AID 2071, 2009; in the data active = inhibition mostly above about 24%, no sharp cut-off; inactive = mostly below about 32%
NLRP3 yeast inh: NALP3 inflammasome inhibitors in reconstituted yeast, primary screen, luminescence, uHTS. Yeast reconstituted NLRP3/ASC/caspase-1, beta-gal luminescence, 24 h. inhibition, % at 10 µM. 0.39% of 330,000 active;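 active = inhibition of 50% or more; inactive = inhibition below 50%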;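 also: plate controls were induced DMSO wells for no effect and uninduced yeast grown without galactose for full effect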
ALR H2O2 inh: inhibitors of human ALR sulfhydryl oxidase, primary screen, biochemical, H2O2 detection, HRP-luminol luminescence, single point | AID 485317, 2010 | purified ALR, DTT oxidation | 3.8% of 290,000 active | inhibition, % (no concentration beside the values) | FAD-linked sulfhydryl oxidase ALR (Homo sapiens), P55789;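 active = mean replicate inhibition above about 79%, with every replicate also reaching it, limit read from the data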
Target sequence (P55789 whole entry, looked up): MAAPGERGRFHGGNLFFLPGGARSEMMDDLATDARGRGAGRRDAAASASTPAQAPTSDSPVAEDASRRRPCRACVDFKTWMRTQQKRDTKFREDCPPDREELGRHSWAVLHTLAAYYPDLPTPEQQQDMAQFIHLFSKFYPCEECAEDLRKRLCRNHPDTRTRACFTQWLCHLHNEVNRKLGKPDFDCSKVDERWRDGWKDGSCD
ATG4B inhibitor: ATG4B protease inhibitors, primary screen, biochemical, fluorescence, uHTS; Cysteine protease ATG4B (Homo sapiens), Q9Y4P1; ATG4B cleavage of LC3-PLA2, NBD-HPC fluorescence, 1 h; inhibition, % at 8.33 µM; 0.51% of 340,000 active; AID 504462, 2011; in the data active = inhibition above about 40%
NALP3 yeast conf: NALP3 inhibitors retested in yeast, confirmation, luminescence, single concentration. shares compounds with NLRP3 yeast inh. yeast expressing human NALP3. inhibition, % at 10 µM. 81% of 1,300 active; in the data active = inhibition above about 48%
Casp1 ASC ctr: CASP1-PYCARD signaling inhibition in yeast, confirmatory test, counterassay for NLRP3 inhibitor program, one-dose. shares compounds with NLRP3 yeast inh. 66% of 1,000 active. inhibition, % at 10 µM. yeast expressing Caspase-1-ASC, luminescence counter screen
NALP3 yeast rt: NALP3 inhibitors in yeast, repeat test, confirmation, luminescence, single concentration, retest; shares compounds with NLRP3 yeast inh; yeast expressing human NALP3, luminescence read-out; inhibition, % at 10 µM; 53% of 1,000 active
* = called active by the depositor; / = not tested or not shown. A selection: hits, their analogues and other compounds. The true share with any hit is near 4.8%. Rule as the data show it, unless noted: active = inhibition above about 50%; inactive = the rest.

SMILES | UCH37 DUB inh | Calb FLC | NALP1 inh | NLRP3 yeast inh | ALR H2O2 inh | ATG4B inhibitor | NALP3 yeast conf | others
COc1cc(CNCCc2ccc3c(c2)OCO3)ccc1O | 2 | -4 | 3 | 17 | 32 | -6 | /
O=C(N/N=C1/CN2CCC1CC2)c1cccc(O)c1 | / | 18 | 15 | 3 | 19 | -1 | /
CC1=CC2C=C(C)C(C)C3C(CC(C)C)NC(=O)C23C(=O)C=CC(O)C(O)CC1 (stereo not drawn) | 4 | / | / | / | / | / | /
C[C@]12CCC3C(CC[C@H]4C[C@@H](O)CC[C@]34C)C1CC[C@@]2(O)C(F)(F)F (stereo partly drawn) | / | / | / | 56* | 0 | / | 55*
CC(C)Oc1ccc(CCN)cc1Cl | 4 | -3 | 44* | 53* | -3 | -1 | 57* | Casp1 ASC ctr=35;NALP3 yeast rt=46
CC1(C)C(=O)CC[C@@]2(C)C1=CCC1C2CC[C@]2(C)C(=O)CCC12 (stereo partly drawn) | 2 | / | / | 59* | -4 | 2 | 48*
C[C@]12CC[C@@H](O)C[C@@H]1CC[C@@H]1[C@@H]2CC[C@]2(C)[C@@H](O)CC[C@@H]12 | 3 | 5 | 33 | 53* | -12 | 0 | 66* | Casp1 ASC ctr=57*;NALP3 yeast rt=49
CN1C(=O)C(=Cc2c(OCc3cnc(Cl)s3)ccc3ccccc23)C(=O)N(C)C1=O | 5 | 13 | 2 | 59* | 15 | 9 | 58* | Casp1 ASC ctr=72*;NALP3 yeast rt=62*
CN(C)C(=O)Oc1ccc(Br)c2ccccc12 | 1 | -3 | 22 | 7 | -6 | 0 | /
C[C@]12C[C@@H](O)[C@H](O)CC1=CCC1C2CC[C@]2(C)C(=O)CCC12 (stereo partly drawn) | 4 | / | / | 27 | -6 | -9 | /
c1ccc2c(c1)CSc1ccccc1C2C1=NCCN1 (stereo not drawn) | 4 | 6 | 7 | 4 | 1 | 3 | /
COC(=O)C1=C(c2ccc(F)cc2F)C[C@@H]2CC[C@H]1N2C(=O)NC1Cc2ccccc2C1 | 2 | / | / | -136 | -4 | -11 | 22
C[C@H]1CC[C@@]2(C)[C@@H](CC[C@@H]3[C@@H]2CC[C@]2(C)[C@@H](O)CC[C@@H]32)C1 | 4 | 5 | / | 44 | 9 | -3 | /
O=C(c1ccc2c(c1)OCO2)C1CCCN(CC2CCCCC2)C1 (stereo not drawn) | -2 | -8 | 11 | 21 | -12 | -1 | /
Nc1ccc(C(=O)NN=C2CN3CCC2CC3)cc1 | 3 | / | / | / | / | / | /
C=C1[C@@H](O)[C@]23C[C@@H]1[C@@H](O)C[C@H]2[C@@]12C4[C@@H]3C[C@@H]1[C@@](C)(CC[C@@H]2O)CN4CC | 3 | / | / | / | / | / | /
C[C@]12CCC3C(CC[C@@H]4C[C@H](O)CC[C@]34C)C1CCC2=O (stereo partly drawn) | / | / | / | 73* | 0 | -1 | 72* | Casp1 ASC ctr=72*;NALP3 yeast rt=52*
C[C@]12CC(=O)CC1CCC1C2CC[C@@]2(C)C1CC[C@@H]2O (stereo partly drawn) | -2 | 5 | 42* | 60* | 0 | -6 | 61* | Casp1 ASC ctr=63*;NALP3 yeast rt=40
C[C@]12CC[C@@H](O)C[C@H]1CC[C@@H]1[C@@H]2CC[C@]2(C)C(=O)CC[C@@H]12 | 5 | -4 | / | 66* | -32 | 0 | 72* | Casp1 ASC ctr=70*;NALP3 yeast rt=60*
C[C@]12CC[C@H](O)C[C@H]1CC[C@@H]1[C@@H]2CC[C@]2(C)C(=O)CC[C@@H]12 | 6 | / | / | 54* | / | -25 | 67* | Casp1 ASC ctr=65*;NALP3 yeast rt=56*
CN1C(=O)/C(=C/c2cccn2-c2ccc3ccccc3c2)C(=O)NC1=S | 7 | -12 | 20 | 56* | -13 | 6 | 18
CCCCC/C(=N\O)c1c[nH]c2ccccc12 | / | -25 | 8 | 55* | 48 | 23 | 57* | Casp1 ASC ctr=53*;NALP3 yeast rt=46
C[C@]12CC[C@H](O)CC1C(=O)CC1C2CC[C@@]2(C)C1CC[C@@H]2O (stereo partly drawn) | / | / | / | 50 | 2 | 7 | 43 | Casp1 ASC ctr=50*;NALP3 yeast rt=34
CCC1C=CC=CC[C@H](C)[C@@H](O)[C@](C)(O)C(=O)[C@@H](C)[C@H](O)[C@@H](C)C(=O)[C@H](C)[C@@H](O)[C@H](C)C=CC(=O)OC2[C@@H](C)C(CC1)OC1(CC[C@@H](C)C(C[C@H](C)O)O1)[C@@H]2C (stereo partly drawn) | -1 | / | / | 82* | / | / | 88* | Casp1 ASC ctr=57*;NALP3 yeast rt=72*
C#C[C@@]1(O)CCC2C3CCC4=C/C(=N/OCC(=O)NC(C(=O)NC(CC(C)C)C(=O)O)C(C)C)CC[C@]4(C)C3CC[C@@]21C (stereo partly drawn) | / | 5 | -2 | 20 | 0 | -6 | /
SMILES | UCH37 DUB inh | Calb FLC | NALP1 inh | NLRP3 yeast inh | ALR H2O2 inh | ATG4B inhibitor | NALP3 yeast conf | others
CN1C(=O)C(=Cc2ccccc2OCc2ccc(C(=O)O)cc2)C(=O)N(C)C1=O | 2 | 6 | -4 | 8 | 26 | -4 | /
C[C@]12CCC3C(CC[C@H]4C[C@@H](O)CC[C@]34C)[C@H]1CC[C@H]2O (stereo partly drawn) | 1 | / | / | 51* | 48 | -9 | 57*
Cc1cc(OC(C)C(=O)NCC(O)c2ccccc2)c2c3c(c(=O)oc2c1)CCCC3 (stereo not drawn) | -59 | -3 | 4 | 11 | 0 | 31 | /
CN1CCN(c2ccc([N+](=O)[O-])c(N)c2)CC1 | 10 | 7 | 42 | 11 | -3 | 1 | /
C[C@]12CCC3C(CC[C@@H]4CC(=O)CC[C@]34C)C1CC[C@@H]2O (stereo partly drawn) | 1 | / | / | 68* | -1 | -10 | 58*
C=CCN1CC[C@]23c4c5ccc(O)c4O[C@H]2C(=O)CC[C@@]3(O)[C@H]1C5 | 0 | / | 1 | 10 | 6 | -3 | /
O=C1CC(=O)N(c2cccc(Br)c2)C(=O)N1 | -1 | -1 | 36 | -1 | 25 | -10 | /
COc1cccc(N2C(=O)NC(=O)/C(=C/c3ccc4c(c3)Cc3ccccc3-4)C2=O)c1 | 0 | -6 | -10 | 19 | -171 | 2 | /
